Reference: ChEMBL document CHEMBL4402570, “Discovery and Optimization of Novel Pyrazolopyrimidines as Potent and Orally Bioavailable Allosteric HIV-1 Integrase Inhibitors” (J Med Chem, 2020)

Columns and labels:
[1] = target: Human immunodeficiency virus type 1 integrase (Human immunodeficiency virus 1, UniProt Q7ZJM1); test: Allosteric inhibition of [3H]-2-tert-butoxy-2-[2-methyl-4-(p-tolyl)-3-quinolyl]acetic acid binding to HIV1 integrase measured after 1 hr under dark condition by microbeta plate reader method
Outline: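 Scintillation proximity displacement of tritiated LEDGF-site inhibitor from purified HIV-1 integrase (13 μM) premixed 1 h with PVT SPA beads (2 mg/mL); […]. Buffer 26 mM MOPS pH 7.0, 11 mM DTT, 100 mM NaCl, 20 mM MgCl2, 0.05% NP-40, 5% PEG-8000. Compounds 100 μM to 0.0512 nM, ten 5-fold dilutions. 1 h rocking, RT, dark; read after overnight; Ki derived.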

[2] = tested on: Human immunodeficiency virus 1; test: Antiviral activity against HIV1 NL4-3 infected in human MT2 cells measured after 3 to 4 days by luciferase reporter gene assay; assay type: functional, organism-based; conditions: Human immunodeficiency virus 1, NL4-3, MT2
[3] = Permeability of the compound in pH 7.4 buffer at 100 uM measured after 4 hrs by sandwich-PAMPA; assay type: ADME; conditions: read-out: permeability
Outline: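 Parallel artificial membrane permeability: compound at 100 μM in donor buffer pH 7.4, permeating to acceptor through artificial membrane over 4 h; donor, acceptor and t0 solutions read by UV plate reader; triplicate.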

[4] = Stability of the compound in human liver microsomes assessed as parent compound remaining at 0.5 uM measured after 10 mins in presence of NADPH by LC-MS/MS analysis; assay type: ADME, Microsome; conditions: read-out: Stability
Outline: (§1)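 CYP-mediated turnover: 0.5 μM compound with human or rat liver microsomes (1 mg/mL) in 100 mM sodium phosphate pH 7.4, 6.6 mM MgCl2, 37 °C; started with NADPH, DMSO 0.014%. Samples quenched at 0 and 10 min; parent remaining by LC-MS/MS; duplicate.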

[5] = Stability of the compound in rat liver microsomes assessed as parent compound remaining at 0.5 uM measured after 10 mins in presence of NADPH by LC-MS/MS analysis; assay type: ADME, Microsome; conditions: read-out: Stability; outline: as §1
[6] = tested on: Human immunodeficiency virus 1; test: Antiviral activity against HIV1 NL4-3 harboring G140S/Q148H mutant infected in human MT2 cells measured after 3 to 4 days by luciferase reporter gene assay; assay type: functional, organism-based; conditions: Human immunodeficiency virus 1, NL4-3, MT2
Outline: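 MT-2 cells (RPMI 1640, 10% heat-inactivated FBS, 10 mM HEPES pH 7.55, 2 mM L-glutamine, penicillin/streptomycin) infected with titered NL4-3 Renilla luciferase reporter virus (luciferase replacing nef) carrying integrase G140S/Q148H, with serial compound dilutions from 10 mM DMSO stock, final DMSO 1%; luciferase read after 3–4 days; EC50 from median effect equation; n ≥ 2, some n = 1.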

[7] = Cytotoxicity against human MT2 cells measured after 4 days by XTT assay; assay type: cell-based
Outline: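 MT-2 cell viability measured by XTT after 4 days of compound exposure, run in parallel with the antiviral assay; CC50 from n ≥ 2 determinations.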

[8] = Therapeutic index, ratio of CC50 for human MT2 cells to EC50 for HIV1 NL4-3 infected in human MT2 cells; assay type: toxicity, cell-based; conditions: read-out: Ratio CC50/EC50
[9] = tested on: Human immunodeficiency virus 1; test: Antiviral activity against HIV1 NL4-3 infected in human MT2 cells measured after 3 to 4 days in presence of human serum albumin by luciferase reporter gene assay; assay type: functional, organism-based; conditions: Human immunodeficiency virus 1, NL4-3, MT2
[10] = tested on: Human immunodeficiency virus 1; test: Selectivity ratio of EC50 for HIV1 NL4-3 infected in human MT2 cells in presence of human serum albumin to EC50 for HIV1 NL4-3 infected in human MT2 cells in absence of human serum albumin; assay type: functional

Human immunodeficiency virus type 1 integrase, sequence (Q7ZJM1 whole entry): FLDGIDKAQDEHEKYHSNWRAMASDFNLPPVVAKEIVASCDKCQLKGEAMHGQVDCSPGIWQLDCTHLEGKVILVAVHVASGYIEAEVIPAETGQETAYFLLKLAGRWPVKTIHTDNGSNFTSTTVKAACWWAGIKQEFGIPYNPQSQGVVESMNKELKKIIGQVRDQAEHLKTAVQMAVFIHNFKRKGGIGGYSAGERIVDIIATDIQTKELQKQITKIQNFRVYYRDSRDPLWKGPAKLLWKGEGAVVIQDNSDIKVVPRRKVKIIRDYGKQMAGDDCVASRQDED

| EC50 [2] [nM] | Papp at 4 h, 100 µM [3] [×10⁻⁶ cm/s] | remaining at 10 min, 0.5 µM [4] [%] | remaining at 10 min, 0.5 µM [5] [%] | EC50 [9] [nM] | SMILES | Ki [1] [nM] | EC50 [6] [nM] | CC50 at 96 h [7] [nM] | selectivity ratio [8] | Ratio EC50 [10] |
| --- | --- | --- | --- | --- | --- | --- | --- | --- | --- | --- |
| 13000 | – | – | – | – | Cc1nc2cc(-c3ccccc3)nn2c(-c2cc(F)c3c(c2C)CCCO3)c1[C@@H](OC(C)(C)C)C(=O)O | > 53000 | – | – | – | – |
| > 40000 | – | – | – | – | COc1ccccc1-c1c(C(OC(C)(C)C)C(=O)O)c(C)nc2cc(-c3ccccc3)nn12 (stereo not drawn) | > 40000 | – | – | – | – |
| 130 | – | – | – | – | Cc1nc2cc(-c3cccc(-c4ccccc4)c3)nn2c(N2CCC(C)(C)CC2)c1C(OC(C)(C)C)C(=O)O (stereo not drawn) | – | – | – | – | – |
| 60 | 47.2 | 100 | 97 | – | Cc1nc2cc(-c3cccc(Oc4ccccc4)c3)nn2c(-c2cc(F)c3c(c2C)CCCO3)c1C(OC(C)(C)C)C(=O)O (stereo not drawn) | – | – | – | – | – |
| > 40000 | – | – | – | – | Cc1nc2cc(-c3ccccc3)nn2c(-c2ccccc2)c1C(OC(C)(C)C)C(=O)O (stereo not drawn) | 3700 | – | – | – | – |
| 100 | 49.2 | 95 | 94 | – | Cc1ccc(-c2cc3nc(C)c(C(OC(C)(C)C)C(=O)O)c(-c4cc(F)c5c(c4C)CCCO5)n3n2)cc1 (stereo not drawn) | – | – | – | – | – |
| 60 | 37.5 | 100 | 100 | – | Cc1nc2cc(-c3cccc(OCc4ccccc4)c3)nn2c(N2CCC(C)(C)CC2)c1C(OC(C)(C)C)C(=O)O (stereo not drawn) | – | – | – | – | – |
| 550 | 70.3 | 100 | – | – | Cc1nc2cc(-c3ccccc3)nn2c(N2CCC(C)(C)CC2)c1C(OC(C)(C)C)C(=O)O (stereo not drawn) | 60 | – | – | – | – |
| 620 | – | – | – | – | Cc1ccc(-c2c(C(OC(C)(C)C)C(=O)O)c(C)nc3cc(-c4ccccc4)nn23)cc1 (stereo not drawn) | 680 to 700 | – | 77000 | – | – |
| 3 | 48.8 | 46 | 94 | 70 | Cc1nc2cc(-c3cccc(-c4ccncc4)c3)nn2c(-c2cc(F)c3c(c2C)CCCO3)c1[C@H](OC(C)(C)C)C(=O)O | – | – | 13200 | 4410 | 23 |
| 5 | 51.4 | 73 | 100 | 23 | COc1ccc(-c2cccc(-c3cc4nc(C)c([C@H](OC(C)(C)C)C(=O)O)c(-c5cc(F)c6c(c5C)CCCO6)n4n3)c2)cn1 | – | – | > 23000 | > 4600 | 5 |
| 4500 | – | – | – | – | Cc1ccc(-c2c(C(OC(C)(C)C)C(=O)O)c(C)nc3ccnn23)cc1 (stereo not drawn) | 2000 | – | – | – | – |
| 6 | 73.3 | 78 | 96 | 110 | Cc1nc2cc(-c3cccc(-c4ccccc4)c3)nn2c(-c2cc(F)c3c(c2C)CCCO3)c1[C@H](OC(C)(C)C)C(=O)O | – | – | 6590 | 1100 | 18 |
| > 40000 | – | – | – | – | Cc1cccc(-c2c(C(OC(C)(C)C)C(=O)O)c(C)nc3cc(-c4ccccc4)nn23)c1 (stereo not drawn) | 4400 | – | – | – | – |
| 490 | – | – | – | – | Cc1nc2cc(-c3ccccc3)nn2c(-c2ccc3c(c2)CCCO3)c1C(OC(C)(C)C)C(=O)O (stereo not drawn) | 40 | – | – | – | – |
| 20 | 57 | 72 | 83 | – | Cc1nc2cc(-c3cccc(OCc4ccccc4)c3)nn2c(-c2cc(F)c3c(c2C)CCCO3)c1C(OC(C)(C)C)C(=O)O (stereo not drawn) | – | – | – | – | – |

| SMILES | EC50 [2] [nM] | Papp at 4 h, 100 µM [3] [×10⁻⁶ cm/s] | remaining at 10 min, 0.5 µM [4] [%] | remaining at 10 min, 0.5 µM [5] [%] | EC50 [9] [nM] | Ki [1] [nM] | EC50 [6] [nM] | CC50 at 96 h [7] [nM] | selectivity ratio [8] | Ratio EC50 [10] |
| --- | --- | --- | --- | --- | --- | --- | --- | --- | --- | --- |
| Cc1nc2cc(-c3ccccc3)nn2c(-c2cc(F)c3c(c2C)CCCO3)c1[C@H](OC(C)(C)C)C(=O)O | 110 | – | – | – | – | 90 | 90 | – | – | – |
